Active and inactive are the calls of the source. The calls are words filed in the database; no cut-off is given here.
Assays:
[1] = tested on: HCT-116; test: Cell cycle arrest in p53 double-mutant human HCT116 cells assessed as mitotic index at 300 nM after 24 hrs by flow cytometric analysis; assay type: functional
Summary of the method: (§1)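 HCT116 p53-/- cells pretreated with etoposide for 1 h, then released into drug-free medium with or without inhibitor for 23 h; nocodazole added to trap cells exiting G2/M. Mitotic cells scored by phospho-histone H3 labeling and DNA content (propidium iodide) by flow cytometry.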

[2] = Cytotoxicity against p53-mutant human U373 cells after 72 hrs by MTT assay; assay type: functional, cell-based, U-373MG ATCC; conditions: U373 MG
[3] = tested on: B16-F10; test: Cytotoxicity against mouse B16F10 cells after 72 hrs by MTT assay; assay type: functional, cell-based; conditions: B16-F10, 72 h
[4] = tested on: PC-3; test: Cytotoxicity against human PC3 cells after 72 hrs by MTT assay; assay type: functional, cell-based; conditions: PC-3, 72 h
[5] = tested on: A549; test: Cytotoxicity against human A549 cells after 72 hrs by MTT assay; assay type: functional, cell-based; conditions: A549, 72 h
[6] = Cytotoxicity against human Hs683 cells after 72 hrs by MTT assay; assay type: functional, cell-based; conditions: Hs 683, 72 h
[7] = tested on: LoVo; test: Cytotoxicity against human LoVo cells after 72 hrs by MTT assay; assay type: functional, cell-based
[8] = tested on: HCT-116; test: Cell cycle arrest in p53 double-mutant human HCT116 cells assessed as mitotic index after 24 hrs by flow cytometric analysis; assay type: functional; parameters: concentration or dose not given beside the values; summary of the method: as §1
[9] = tested on: MCF7; test: Cytotoxicity against human MCF7 cells after 72 hrs by MTT assay; assay type: functional, cell-based; conditions: MCF7, 72 h
[10] = Cytotoxicity against human OE21 cells after 72 hrs by MTT assay; assay type: functional, cell-based; conditions: OE21, 72 h
[11] = target: Dual specificity protein kinase CLK1 (Mus musculus, UniProt P22518); test: Inhibition of GST-fused mouse recombinant CLK1 expressed in Escherichia coli using RS peptide as substrate
Dual specificity protein kinase CLK1, sequence (P22518 whole entry, the tested form may be a part): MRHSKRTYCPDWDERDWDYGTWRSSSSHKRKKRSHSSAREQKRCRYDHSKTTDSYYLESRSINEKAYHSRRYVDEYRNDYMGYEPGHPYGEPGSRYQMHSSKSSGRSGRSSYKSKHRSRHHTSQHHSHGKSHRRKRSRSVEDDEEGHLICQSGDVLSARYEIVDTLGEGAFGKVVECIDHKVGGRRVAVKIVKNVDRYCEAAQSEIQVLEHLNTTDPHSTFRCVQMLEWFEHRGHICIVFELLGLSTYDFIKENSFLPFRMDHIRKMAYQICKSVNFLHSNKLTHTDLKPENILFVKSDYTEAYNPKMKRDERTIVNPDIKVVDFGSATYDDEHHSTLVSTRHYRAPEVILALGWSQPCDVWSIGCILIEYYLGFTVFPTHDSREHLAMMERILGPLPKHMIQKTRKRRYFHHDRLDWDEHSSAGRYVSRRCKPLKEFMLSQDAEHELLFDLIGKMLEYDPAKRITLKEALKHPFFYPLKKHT
Summary of the method: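 Blanks subtracted, activity as % of uninhibited maximum, DMSO dilution controls, IC50 from dose-response curves.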

[12] = target: Dual specificity tyrosine-phosphorylation-regulated kinase 1A (Rattus norvegicus, UniProt Q63470); test: Inhibition of GST-fused rat recombinant DYRK1A expressed in Escherichia coli using Woodtide as substrate and [gamma-33P] after 30 mins by scintillation counting
[13] = target: Cyclin-dependent kinase 5/CDK5 activator 1 (Homo sapiens, UniProt Q00535); test: Inhibition of human recombinant CDK5/p25; assay type: protein-complex assay
Cyclin-dependent kinase 5/CDK5 activator 1, sequence (Q00535 whole entry): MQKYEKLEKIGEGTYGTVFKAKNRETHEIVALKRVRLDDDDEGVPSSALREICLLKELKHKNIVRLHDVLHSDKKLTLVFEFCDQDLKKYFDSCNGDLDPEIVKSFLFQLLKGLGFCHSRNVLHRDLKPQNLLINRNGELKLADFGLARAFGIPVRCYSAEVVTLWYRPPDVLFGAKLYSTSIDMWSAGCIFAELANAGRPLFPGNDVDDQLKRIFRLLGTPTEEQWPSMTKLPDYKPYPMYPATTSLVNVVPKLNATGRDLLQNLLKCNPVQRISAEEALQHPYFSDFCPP
Cyclin-dependent kinase 5/CDK5 activator 1, sequence (Q15078 whole entry, further chain): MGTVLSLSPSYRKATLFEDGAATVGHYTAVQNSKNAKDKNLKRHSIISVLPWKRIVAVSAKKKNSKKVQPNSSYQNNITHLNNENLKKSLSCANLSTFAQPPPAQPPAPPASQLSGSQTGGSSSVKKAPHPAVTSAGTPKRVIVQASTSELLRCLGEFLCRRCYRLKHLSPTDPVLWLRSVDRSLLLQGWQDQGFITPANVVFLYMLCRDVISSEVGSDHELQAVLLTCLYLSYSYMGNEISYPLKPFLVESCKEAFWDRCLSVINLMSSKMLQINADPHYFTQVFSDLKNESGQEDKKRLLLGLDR
Summary of the method: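 Human recombinant CDK5/p25 assayed in triplicate in buffer C with 1 mg/ml histone H1 at 30 °C, 15 µM ATP final. Activity as % of uninhibited control after blank subtraction; IC50 from dose-response curves.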

[14] = target: Glycogen synthase kinase-3 (Sus scrofa, UniProt B2LUN4+I6LNT8); test: Inhibition of porcine brain GSK3alpha/beta using GS1 as substrate
[15] = Inhibition of porcine brain CK1delta/epsilon using CKS peptide as substrate; parameters: species or system Sus scrofa
[16] = tested on: A549; test: Cytostatic activity against human A549 cells after 72 hrs by quantitative videomicroscopic analysis; assay type: functional, cell-based

SMILES	Activity [1] [%]	IC50 [2] [µM]	IC50 [3] [µM]	IC50 [4] [µM]	IC50 [5] [µM]	IC50 [6] [µM]	IC50 [7] [µM]	Activity [8] [%]	IC50 [9] [µM]	IC50 [10] [µM]	IC50 [11] [µM]	IC50 [12] [µM]	IC50 [13] [µM]	IC50 [14] [µM]	IC50 [15] [µM]	Activity [16]
NC(=O)Nc1cc(-c2cccc(F)c2)sc1C(=O)N[C@H]1CCCNC1 [AZD-7762]	75															
COc1ccc2[nH]c3c4cn[nH]c4c4c(c3c2c1)C(=O)NC4=O		51	37	> 100	> 100	45	42									
Cc1ccc2[nH]c(-c3ccc[nH]3)cc2c1								5								
COc1ccc2[nH]c(-c3ccc[nH]3)c(C3CC(=O)NC3=O)c2c1 (configuration not stated)		15	0.6	6	4	6	4		19	53						
Cc1ccc2[nH]c3c4cn[nH]c4c4c(c3c2c1)C(=O)NC4=O		> 100	2	> 100	> 100	> 100	5	0			0.13	1.4	0.31	0.17	0.23	
O=C1NC(=O)c2c1c1c3cc(O)ccc3[nH]c1n1nccc21		8	7	36	15	23	7	3.9			0.09	0.18	0.51	0.041	0.16	
c1ccc2[nH]c(-n3cccn3)cc2c1		> 100	> 100	> 100	> 100	> 100	86		> 100	> 100						
O=C1NC(=O)c2c1c1[nH]ncc1c1[nH]c3ccccc3c21		> 100	75	> 100	> 100	93	44				0.42	1.7	0.91	0.9	2.6	
Cc1ccc2[nH]c(-c3ccc[nH]3)c(C3CC(=O)NC3=O)c2c1 (configuration not stated)		5	0.5	11	20	8	4		29	> 100						
Cc1ccc2[nH]c3c(c4c(c5ccnn53)C(=O)NC4=O)c2c1		57	37	75	8	64	4	13.9	9	5	3.5	> 10	> 10	0.045	7.1	
COc1ccc2[nH]c3c(c4c(c5ccnn53)C(=O)NC4=O)c2c1		> 100		> 100	8	22	34			35	> 10	> 10	> 10	0.7	> 10	
Cc1ccc2[nH]c3c(c4c(n5cccc35)C(=O)NC4=O)c2c1		22	15	75	14	45	52		42	> 100	1.5	8.3	7.5	1.7	> 10	
O=C1NC(=O)c2c1c1[nH]cnc1c1[nH]c3ccccc3c21 [GRANULATIMIDE]		6	5	11	18	23	3	19.4	46							
Cc1ccc2[nH]c(-n3cccn3)c(C3=C(Br)C(=O)NC3=O)c2c1		27	8	26	29	29	27	5.5	15	28						
O=C1NC(=O)c2c1c1c3ccccc3[nH]c1c1cccn21		33	19	50	18	52	11	9.6	49	75	0.52	1.3	2.1	0.57	10	Active
O=C1CC(c2c(-c3ccc[nH]3)[nH]c3ccccc23)C(=O)N1 (configuration not stated)		4	2	9	8	25	8		35	67						Active
COc1ccc2[nH]c3c(c4c(n5cccc35)C(=O)N(C)C4=O)c2c1		28	27	64	36	72	40		36	> 100						
COc1ccc2[nH]c(-n3cccn3)cc2c1		> 100	> 100	> 100	> 100	69	70		> 100	> 100						
COc1ccc2[nH]c(-c3ccc[nH]3)cc2c1		43	61	26	55	50	26	8.3	84	33						
O=C1NC(=O)c2c1c1c3ccccc3[nH]c1n1nccc21		0.2	25	22	8	3	0.4	23.9	25	2	0.3	2.1	4	0.49	3.2	
COc1ccc2[nH]c(-c3ccc[nH]3)c(C3CC(=O)N(C)C3=O)c2c1 (configuration not stated)		10	6	37	7	28	25		7	42						Active
O=C1NC(=O)c2c1c1c3cc(O)ccc3[nH]c1c1cccn21		> 100	93	> 100	> 100	> 100	99		> 100	> 100	0.26	0.2	2.6	0.42	1.1	
COc1ccc2[nH]c(-n3cccn3)c(C3=C(Br)C(=O)NC3=O)c2c1		27	8	26	29	30	26		11	30						
Cc1ccc2[nH]c(-n3cccn3)cc2c1		> 100	> 100	> 100	> 100	> 100	87		> 100	> 100						
COc1ccc2[nH]c3c(c4c(n5cccc35)C(=O)NC4=O)c2c1		26	22	66	26	58	39		35	37	10	> 10	> 10	1.7	> 10	
O=C1NC(=O)C(c2c(-n3cccn3)[nH]c3ccccc23)=C1Br		27	13	27	25	29	24		27	27						
O=C1NC(=O)c2c1c1c3ccccc3[nH]c1n1cncc21 [ISOGRANULATIMIDE]		> 100	35	91	79	> 100	62	17.2	99							
